Published values pooled from the literature.
Lines come from different studies, so protocols differ.
ALOX15: Polyunsaturated fatty acid lipoxygenase ALOX15 (ALOX15, Homo sapiens, UniProt P16050)
ALDH1A1: Aldehyde dehydrogenase 1A1 (ALDH1A1, Homo sapiens, UniProt P00352)

SMILES	target	read-out	action	technique	notes	endpoint	value
COC(=O)C(C)n1nc(Cn2cc3cc(OCCF)c(Cl)cc3n2)c2ccccc2c1=O (racemic)	Sphingosine 1-phosphate receptor 1 (S1PR1, Homo sapiens, UniProt P21453)	ligand displacement		radioligand	cell membranes	IC50	> 1 µM
NC/C(=C\F)COc1cccc(Cn2c(=S)[nH]c(=O)c3[nH]cnc32)c1	Thyroid peroxidase (Homo sapiens, UniProt P07202)	enzyme activity	inhibitor			IC50	13 µM
OC[C@H]1OC(O)[C@H](O)[C@@H](O)[C@@H]1O (some centres unmarked)	Spliceosome RNA helicase DDX39B (DDX39B, Homo sapiens, UniProt Q13838)	binding		MST		Kd	1860 µM
CC(=O)N[C@H]1[C@H](O[C@H]2[C@H](O)[C@@H](NC(C)=O)C(O)O[C@@H]2CO)O[C@H](CO)[C@@H](O[C@@H]2O[C@H](CO)[C@@H](O)[C@H](O)[C@H]2NC(C)=O)[C@@H]1O (some centres unmarked)	MB (Equus caballus, UniProt P68082)	binding				Kd	~346 µM
O=c1[nH]c(=O)c(Cc2cccc(C(F)(F)F)c2)c([C@H]2CC[C@H](c3ccccc3)CC2)[nH]1	Solute carrier family 22 member 1 (SLC22A1, Homo sapiens, UniProt O15245)	transporter uptake	inhibitor			IC50	> 1 µM
O=C1OC2(c3ccc(O)cc3Oc3cc(O)ccc32)c2ccccc21	ALOX15	enzyme activity	inhibitor	absorbance		IC50	44.8 µM
COc1nc(-c2cccc(-c3ccccc3)c2C)ccc1CNCCNC(=O)CCCCCCCCCCC(=O)N1CCN(CCNC(=O)c2cc3c(=O)n4cccc(C)c4nc3n(CCc3cccs3)c2=N)CC1	Programmed cell death 1 ligand 1 (CD274, Homo sapiens, UniProt Q9NZQ7)	binding		BLI		Kd	0.452 µM
OC[C@H]1O[C@@H](Oc2ccc(O)c3cccc(O)c23)[C@H](O)[C@@H](O)[C@@H]1O	ALDH1A1	enzyme activity	inhibitor	fluorescence		IC50	< 10 µM
CNC(=O)[C@H](Cc1c[nH]c2ccccc12)NC(=O)[C@@H](CC(=O)NO)CC(C)C	Matrilysin (MMP7, Homo sapiens, UniProt P09237)	enzyme activity	inhibitor			IC50	0.00294 µM
[C-]#[N+]CCOCCOc1ccc2c(-c3ccccc3C(=O)OCC)c3ccc(=O)cc-3oc2c1	ALOX15	enzyme activity	inhibitor	absorbance		IC50	20.8 µM
COc1nc2ccc(Br)cc2cc1[C@@H](c1ccccc1)[C@@](O)(CCN(C)C)c1cccc2ccccc12	ALDH1A1	enzyme activity	inhibitor	fluorescence		IC50	< 10 µM
